# sPLA2-III inh: Inhibits HGIII-sPLA2 liposome hydrolysis, primary screen; 370,000 compounds, 0.56% hits; AID 743126; inhibition, % at 12.2 µM; Q9NZ20; QFRET BODIPY PC-A2 liposome hydrolysis, fluorescence;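 active means inhibition above mean plus 3 SD of compounds lying within the high and low control bounds, cut at about 19% in these data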;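 further: 0% = median of test compound wells and 100% = no enzyme DMSO wells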
# Target sequence (Q9NZ20 whole entry, looked up): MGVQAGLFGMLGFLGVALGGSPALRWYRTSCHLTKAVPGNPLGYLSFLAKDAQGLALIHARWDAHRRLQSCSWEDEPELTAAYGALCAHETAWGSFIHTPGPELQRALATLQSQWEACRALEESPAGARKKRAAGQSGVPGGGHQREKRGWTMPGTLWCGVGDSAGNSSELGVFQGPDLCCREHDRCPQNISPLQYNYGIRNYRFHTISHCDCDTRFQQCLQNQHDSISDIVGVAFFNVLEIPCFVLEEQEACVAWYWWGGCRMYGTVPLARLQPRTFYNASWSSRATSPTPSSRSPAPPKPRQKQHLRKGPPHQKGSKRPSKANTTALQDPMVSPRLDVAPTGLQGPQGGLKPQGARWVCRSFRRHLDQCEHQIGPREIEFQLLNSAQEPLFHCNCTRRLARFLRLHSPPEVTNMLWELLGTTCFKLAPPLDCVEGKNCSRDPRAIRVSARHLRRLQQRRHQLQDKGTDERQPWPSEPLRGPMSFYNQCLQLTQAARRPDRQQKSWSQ
# VIM-2 inhibitor: blocks Pseudomonas aeruginosa VIM-2 metallo-beta-lactamase. purified VIM-2, nitrocefin hydrolysis, epi-absorbance fluorescence. inhibition, % at 5.6 µM. 290,000 compounds, 0.89% hits;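 active means inhibition above the mean of all tested compounds plus 3 SD, cutoff set per screening run, cut at about 7.5% in these data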;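 further: red hydrolysis product quenches plate fluorescence so inhibitors raise well fluorescence; 0% = enzyme with DMSO and 100% = DMSO without enzyme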
# IMP-1 inh: inhibitors of Pseudomonas aeruginosa IMP-1 metallo-beta-lactamase. 290,000 compounds, 0.45% hits. inhibition, % at 5.6 µM. AID 1556. purified IMP-1, nitrocefin hydrolysis, epi-absorbance fluorescence;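 active means inhibition above the mean plus 3 SD of all compounds in the same screening run, cut at about 4.5% in these data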;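 further: 0% = IMP-1 with DMSO and 100% = DMSO wells lacking enzyme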
#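 System: purified IMP-1 / Input: IMP-1 dispensed at 0.2 nM / Medium: 50 mM HEPES pH 7.1, 50 µM ZnSO4, 0.05% Brij 35 / Timing: 15 min enzyme–compound preincubation, then 25 min nitrocefin reaction, 25 °C / Technique: plate fluorescence quenching by hydrolysis product, ex 480/em 530 nm / Repeats: singlicate testing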
# PfM18AAP inh-1: blocks P. falciparum M18 aspartyl aminopeptidase | recombinant PfM18AAP, H-Glu-NHMec fluorogenic cleavage | inhibition, % at 7.35 µM | 290,000 compounds, 1.2% hits | AID 1822;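 active means inhibition above the campaign mean inhibition over all tested compounds plus 3 SD, cut at about 28% in these data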;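 further: 0% = plate median of test compound wells and 100% = 2 mM ZnCl2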
# PfM18AAP inh-2: confirmation of Plasmodium falciparum M18 aspartyl aminopeptidase inhibitors | recombinant PfM18AAP, H-Glu-NHMec fluorogenic cleavage | inhibition, % at 7.35 µM | 2,400 compounds, 28% hits | shares compounds with PfM18AAP inh-1;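 active means mean inhibition over replicate wells above the hit cutoff set for the earlier primary screen, cut at about 29% in these data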;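 further: 0% = median of test compound wells and 100% = 2 mM ZnCl2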
# CTSL1 counter: Cathepsin L (human) inhibition, confirmation; shares compounds with PfM18AAP inh-1; purified cathepsin L1, Z-Leu-Arg-MCA fluorescence; inhibition, % at 5.96 µM; 2,400 tested, under 10 active; AID 2178;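 active means average inhibition across replicates above the hit cutoff set in the earlier primary screen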;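 further: 0% = median of test compound wells and 100% = Z-Phe-Ala-diazomethylketone 1 µM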
# * hit, by the source's call; x = not tested or not shown. Only some compounds are listed: those with a hit (about 2.4% of all), similar ones and a draw of the others.
SMILES,sPLA2-III inh,VIM-2 inhibitor,IMP-1 inh,PfM18AAP inh-1,PfM18AAP inh-2,CTSL1 counter
CSc1ccc(C(=S)N2CCN(CCO)CC2)cc1,0,-1,-1,33*,7,0
CSc1ccccc1C(=O)N1CCN(S(=O)(=O)c2sc(C(=O)O)c(C)c2C(=O)O)CC1,-3,x,x,x,x,x
CN=c1scc(-c2ccco2)n1/N=C/c1ccc(O)c(O)c1,6,-1,-1,59*,51*,2
O=C(O)c1ccc2c(c1)C1C=CCC1C(c1ccncc1)N2 (centres undefined),-1,1,1,37*,7,-2
CCC[C@@H](CN[C@@H](CNC)C(C)C)NCCCCc1ccccc1,19,0,-1,-1,x,x
Cc1c[nH]c2cccc(-c3cccc4ccccc34)c12,-17,x,x,x,x,x
Cc1ccc(N2C(=O)c3ccccc3C2C(=O)c2ccc(C)c(C)c2O)cc1 (centres undefined),-8,1,0,42*,-18,1
COc1ccccc1C(=O)NC(=S)Nc1cccc2cc(O)ccc12,-38,0,-4,0,x,x
CCC(NC(=S)NC1CCCCC1)c1ccc(C(C)C)cc1 (centres undefined),1,-7,-3,2,x,x
CCc1c(C)sc(NC(=O)c2noc(C)c2[N+](=O)[O-])c1C#N,8,-2,-3,37*,-36,-3
C=C1[C@@H](CCO)N(S(=O)(=O)C(C)(C)C)C[C@@H]1C,9,x,x,x,x,x
O=C(Nc1ncn[nH]1)C(F)(F)C(F)F,10,-3,-1,32*,8,-8
COc1cccc(/C=C2\SC(=O)N(CCC(=O)N3CCC(C(=O)O)CC3)C2=O)c1,7,1,1,35*,-38,3
Cc1ccc(N=Nc2c(N)[nH]n3c(=O)cc(-c4ccccc4)nc23)cc1,0,-2,-3,-11,x,x
CC(C)CNC(=O)Nc1ccccc1F,-2,-3,-3,-2,x,x
Nc1nnc(CC(=O)N/N=C/c2cc([N+](=O)[O-])cc(Br)c2O)s1,6,2,0,37*,1,3
O=C(CSc1nc2[nH]ncc2c(=O)n1-c1ccccc1)NCc1cccs1,-1,-2,-3,57*,39*,0
CCCCc1cc(=O)oc2c(C)c(OCC(=O)NCCN3CCOCC3)ccc12,1,5,1,-17,x,x
COc1ccc(/C(C)=N/Nc2nc3ccccc3nc2C)cc1OC,8,-3,-2,39*,-21,3
CC(=O)c1cccc(NC(=O)c2c(F)c(F)c(F)c(F)c2F)c1,-5,0,0,2,x,x
CCCN(C(=O)CCc1cn(CCC)c2ccccc12)c1ccc(Oc2cccnc2)cc1,-58,x,x,x,x,x
COc1ccc(S[C@]2(C(=O)N3CCOCC3)CC(=O)N(c3ccc(OC)cc3)[C@@H]2c2ccc(OC)cc2)cc1,-11,x,x,x,x,x
CCc1ccc(N2CSC3=C(C#N)C(c4cccs4)CC(=O)N3C2)cc1 (centres undefined),x,-4,-2,44*,-5,1
COc1ccc(-c2nnc3n2N=C(c2cccc(Br)c2)CS3)cc1OC,x,-1,-2,4,x,x
COc1cc(OC)c2c(-c3cccc(-c4ccc(F)c(Cl)c4)c3)cc(=O)oc2c1,1,x,x,x,x,x
SMILES,sPLA2-III inh,VIM-2 inhibitor,IMP-1 inh,PfM18AAP inh-1,PfM18AAP inh-2,CTSL1 counter
COc1ccc(N2CCN(CCCn3c(=S)[nH]c4ncccc4c3=O)CC2)cc1,6,-2,-4,45*,-38,-10
COc1ccc(C(CNC(=O)c2ccc(-c3nc4ccccc4s3)o2)N2CCCC2)cc1 (centres undefined),-23,x,x,x,x,x
COc1cccc(NC(=O)NC2(C(F)(F)F)Oc3ccccc3O2)c1,-2,-2,-5,67*,34*,-1
Cc1cccc(-n2[nH]c3c4c(ccc3c2=O)C(=O)c2ccccc2C4=O)c1,3,-2,-4,-6,x,x
COc1ccc(N2CSC3=C(C#N)C(c4ccc(OC)c(OC)c4)CC(=O)N3C2)c(OC)c1 (centres undefined),4,-3,-3,18,x,x
N#Cc1ccccc1S(=O)(=O)Nc1ccc2c(c1)OCCO2,-1,-2,-2,5,x,x
Cc1c(C(=O)O)cccc1-n1c(C)cc(/C=N/Nc2ccc([N+](=O)[O-])cn2)c1C,-3,-5,-4,59*,-17,6
CSc1nnc2c(n1)OC(C)N(C(=O)c1ccccc1)c1ccccc1-2 (centres undefined),9,-2,-5,2,x,x
CS(=O)(=O)c1nc2ccccc2n1Cc1ccccc1,7,-1,-3,7,x,x
Cc1ccc(C(=O)NC(=S)NNC(=O)CCN2CCOCC2)cc1,7,-5,-3,38*,-19,-3
COc1ccc(Cn2cc(CN3[C@@H](CC(C)C)COc4ccc(Cl)cc4S3(=O)=O)nn2)cc1,2,x,x,x,x,x

# Screening results (PubChem)
